# Assay outcomes from PubChem.
# Sampled rows, rich in hits. Any-hit rate of the full collection: about 5.5%.
# Cl transport mod: modulates chloride dependent transport by human KCC2. Q9H2X9. KCC2 cells, thallium flux FluoZin-2 fluorescence. B-score of Tl+ flux slope (higher = more flux/activation; lower = inhibition) at 10 µM. 190,000 tested, 2.2% active;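 active = thallium flux slope and its plate-corrected score both differing from the plate sample mean at a set confidence after two filtering rounds, in either direction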;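 note: slope of fluorescence scaled to starting intensity during 10 to 20 s after thallium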
# RAM network inh: yeast RAM network inhibition; S. cerevisiae dse1pr::URA3 reporter, 5-FOA growth OD615, 2 d; analog-sensitive cbk1-as2 kinase mutant strain; inhibition, % at 50 µM; 190,000 tested, 1.8% active; AID 868;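 active = inhibition above a set limit, 3 SD over mean compound inhibition, cut at about 8.4% in these data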;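 note: 0% = DMSO-only wells with no growth and 100% = 10 µM 1-NA-PP1 full growth; inhibition rescues growth on 5-FOA so higher OD means more RAM inhibition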
# Yeast lifespan up: extends the lifespan of yeast; S. cerevisiae growth with nicotinamide, OD615; deaD strain in restrictive glucose medium; inhibition of the nicotinamide effect, % at 10 µM; 130,000 tested, 0.68% active; AID 775;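 active = inhibition above a set limit, placed 3 SD over the median of all compounds, cut at about 26% in these data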;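 note: 0% = nicotinamide-treated wells and 100% = cells grown without nicotinamide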
#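 System: Modified budding yeast, DeaD strain | Buffer or medium: Restrictive glucose medium | Also added: 1.5 mM nicotinamide | Doses: 10 µM single point, 0.25% DMSO | Schedule: 48 h compound exposure at 30 °C, humidified | Detection: Absorbance at 615 nm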
# Yeast growth inh: reduces growth of yeast BB579 in restrictive medium | 140,000 tested, 0.51% active | S. cerevisiae BB579 growth, OD615, 48 h | inhibition, % at 10 µM | AID 804;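 active = inhibition above a set limit, 3 SD over the mean compound inhibition, cut at about 44% in these data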
#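 Assay system: S. cerevisiae DeaD strain BB579 yeast. Medium: CSMM-D restrictive synthetic medium containing dextrose (glucose). Times: 4 h cell preincubation, 48 h compound exposure, 30 °C humidified. Signal: OD615 turbidity measurement. Benchmarks: positive control amphotericin B 10 µg/mL.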
# WT yeast gro inh: growth inhibition of WT yeast, mitochondrial fusion screen; mitochondrial fusion phenotypic screen, WT strain; inhibition, % at 10 µM; 190,000 tested, 2.1% active; AID 1362; in the data active = inhibition above about 58%; tested in S. cerevisiae
# * hit, by the source's call; / = no result given.
SMILES,Cl transport mod,RAM network inh,Yeast lifespan up,Yeast growth inh,WT yeast gro inh
CCOC(=O)c1sc(NC(=O)CSc2nccc(C)n2)c(C#N)c1C,-1,1,-12,-56,-3
Cc1cccc(OCC(=O)Nc2ccccc2N2CCCCC2)c1,/,4,-31,-36,29
Clc1ccc(CSc2nnc(-c3ccncc3)o2)c(Cl)c1,-0.23,2,-9,-38,76*
CCn1c(SCC(=O)Nc2oc(-c3ccccc3)c(-c3ccccc3)c2C#N)nnc1-c1ccco1,-2,8.8*,-13,-26,4
CCCCCC1CC(CC(=O)NC(=S)Nc2ccccc2Cl)C(=O)O1 (configuration not stated),1.8,4,/,/,61*
Cc1ccc(-n2c(O)c(C=Nc3ccc4c(c3)OCO4)c3ccccc3c2=O)cc1C,/,10*,-14,-58,9
CCc1nc(CN2CCCC(C(=O)c3ccc4c5c(cccc35)CC4)C2)c(C)[nH]1 (configuration not stated),-1.6,-1,/,/,14
O=C(CN1CCCc2ccccc21)NCCc1ccc(F)cc1,-2.4,0,/,/,4
C/C(=N\NC(=S)NCc1ccccc1)c1ccccc1F,3.7,2,/,/,-3
CCc1ccc2c(c1)C1(NN=C(c3cccc4ccccc34)S1)C(=O)N2 (configuration not stated),1.1,0,/,66*,19
COCCCn1c(SCC(=O)c2ccccc2)nc2ccccc2c1=O,-1.1,6,/,/,-10
CC(C)(C)C1CCC2(CC1)Nc1cccc3cccc(c13)N2,0.009,8.9*,-3,3,18
O=C(CC(Nc1ccc(F)cc1)c1ccccc1)c1ccccc1 (configuration not stated),0.43,1,-2,-30,78*
CC1CC2c3cccc(C(=O)O)c3C(=O)N2c2ccc(Cl)cc21 (configuration not stated),-0.5,3,/,/,-9
COc1ccc(C2c3c(ncn(Cc4ccco4)c3=N)Oc3ccc4ccccc4c32)cc1 (configuration not stated),0.39,1,-2,-27,64*
CC(=O)N(C)c1nnc(-c2cnccn2)s1,0.034,0,-16,1,74*
Cc1cc(S(=O)(=O)NCc2ccccc2)ccc1OCC(=O)Nc1cccc([N+](=O)[O-])c1,0.69,11*,-1,-11,8
COc1ccc(/C=C/C(=O)Nc2cc(C)nn2-c2nc3ccccc3[nH]2)cc1,0.0064,5,-1,-8,3
Cc1cccc(OCCCC(=O)Nc2ccc3c(c2)OCO3)c1,-0.43,1,-27,-38,74*
C/C(=N\N=C(/N)SC1CC(=O)N(c2ccc(Cl)cc2)C1=O)c1cccs1 (configuration not stated),-0.41,0,-2,3,60*
Cc1ccc(CN=c2c([N+](=O)[O-])nn(-c3cccc(Cl)c3)n2O)cc1,-0.41,4,/,/,61*
COc1cc(/C=N/NC(=S)Nc2cccc(Cl)c2C)ccc1OCC(=O)N1CC(C)OC(C)C1 (configuration not stated),0.74,2,0,-20,-3
O=C(Nc1ccccc1Br)C(=O)N1CCCC1,-0.38,0,-1,12,-4
COc1ccc(S(=O)(=O)Nc2ccc(C)cc2)cc1OC,/,0,-1,-12,11
Cc1nn(-c2ccc(Cl)cc2)c(=O)c2ccccc12,-0.97,0,/,/,8
SMILES,Cl transport mod,RAM network inh,Yeast lifespan up,Yeast growth inh,WT yeast gro inh
O=C(CSc1nnc(SCc2ccccc2)s1)NNC(=S)Nc1ccccc1,-2.4,10*,1,-34,-8
CN1CCN(/N=C/c2cccc(Cl)c2Cl)CC1,1.1,1,30*,-40,8
Cc1cccc(C)c1OCCNC(=O)c1ccc2ccccc2n1,-0.73,1,/,/,68*
CCOC(=O)C1=NN(C(=O)c2ccc(C)cc2)C(O)(c2ccc(Cl)cc2)C1 (configuration not stated),121*,0,5,-39,28
CCC(C)n1cnc2c(c1=O)c1nc3ccccc3nc1n2Cc1ccc(OC)cc1 (configuration not stated),-1.2,2,-11,-35,65*
CC(C)CNC(=O)c1cccc(NC(=O)CCc2ccccc2)c1,-0.6,2,/,/,6
COc1ccc(-c2cn(-c3ccc(Cl)cc3)c3[n+]2CCCCC3)cc1,1.5,/,/,/,/
Cc1nnc(NC(=O)c2c(-c3ccccc3)noc2C)s1,1.3,1,-9,-35,10
O=[N+]([O-])c1ccc(S(=O)(=O)Nc2ccc(-c3csc(-c4ccccc4)n3)cc2)cc1,/,7,-9,-51,95*
Cc1cccc(NC(=O)CSc2nnc(-c3cnccn3)n2Cc2ccco2)c1,-0.34,9.9*,-16,-17,0
COC(=O)c1cc(=O)n(-c2ccccc2)c(=Nc2ccccc2)s1,0.067,-1,33*,-32,-22
On1nnc2cc(C(F)(F)F)ccc21,-0.031,0,/,/,21
Cc1ccc(C2(C)CC(C)(C)N(C(=O)CSc3nnc(C)s3)c3ccccc32)cc1 (configuration not stated),-0.66,7,2,-42,59*
O=C(C[n+]1cccc(NC(=O)c2ccccc2)c1)c1ccc(NC(=O)c2ccccc2)cc1,-1,11*,-10,-69,8
O=C(COC(=O)c1ccco1)Nc1nc2ccccc2s1,/,3,-10,-39,12
Cc1ccc2oc(=O)n(CC(=O)OCCC(C)C)c2c1,-0.8,/,/,/,/
CCOC(=O)c1cc2sc(C)cc2n1CC(=O)N(CC)CC,0.045,0,-15,-5,-1
O=C(CN1c2ccccc2Sc2ccccc21)NNC(=S)Nc1ccc(Cl)cc1Cl,0.17,11*,13,-23,42
Cc1ccc(-c2cc(-c3ccccc3)[nH]c(=S)c2C#N)cc1,/,4,-13,-72,-10
Cc1c(C(=O)NC(=S)NCC(C)C)oc2ccccc12,2,5,3,-16,9
O=C(NC(=S)Nc1cccc(Cl)c1N1CCCCC1)c1ccco1,6.7*,9.7*,18,-29,9
O=C(CCN1C(=O)/C(=C/c2cccs2)SC1=S)NC1=NCCS1,0.25,5,-2,-32,72*
CCNC(=S)NNC(=O)c1ccccn1,0.068,0,-4,-14,13
Cc1cccc(C2=N/C(=C\c3cccs3)C(=O)O2)c1,/,6,/,/,-6
c1ccc2c(c1)oc1c(N3CCOCC3)ncnc12,-0.05,0,-14,56*,52
SMILES,Cl transport mod,RAM network inh,Yeast lifespan up,Yeast growth inh,WT yeast gro inh
O=C(CCCNC(=O)/C(=C\c1ccc(F)cc1)NC(=O)c1ccccc1)OCc1ccccc1,-2.1,2,-4,-25,-5
COc1ccc(CCNC(=O)CCC2COc3ccccc3O2)cc1OC (configuration not stated),-0.081,2,-10,-10,7
CN1CCN(C(=O)c2ccccc2Nc2ccc(SC(F)F)cc2)CC1,0.67,1,/,/,-3
COc1ccccc1/C=C(/C(=O)OCC(=O)NCc1ccccc1)c1ccccc1,-0.86,10*,4,-36,37
CS(=O)(=O)N(CC(=O)N1CCCCC1)c1sc2c(c1C#N)CCCC2,-0.85,2,-12,-5,-15
COc1ccc(S(=O)(=O)N2CCC[C@H]2C(=O)NC2=NCCS2)cc1,0.22,0,-4,-38,66*
Cc1nnc(NN2CCOCC2)[nH]c1=O,-0.036,0,/,/,8
CCC(=O)NC(c1ccccc1Cl)c1c(O)ccc2ccccc12 (configuration not stated),-0.51,2,5,-30,-15
Cc1cc(C)cc(N=Cc2ccc([N+](=O)[O-])s2)c1,-0.016,-1,-11,100*,41
